Screening data deposited in PubChem BioAssay by several laboratories.
MPTP inh = inhibitors of mitochondrial permeability transition pore; isolated mouse mitochondria, Ca2+ swelling absorbance, 30 min; inhibition, % at 10 µM; 360,000 tested, 1.4% active;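 active means inhibition of 50% or more, scaled per plate between neutral and stimulator controls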
TbMetRS inhib = blocks T. brucei methionyl-tRNA synthetase activity; purified T. brucei MetRS, ATP depletion, Kinase-Glo luminescence; inhibition, % at 11.9 µM; 360,000 tested, 0.4% active; AID 624268;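 active means inhibition above a per-plate cutoff of the control wells' mean inhibition plus 3 SD, cut at about 5.5% in these data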
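System: purified T. brucei MetRS enzyme / Detection: Kinase-Glo luciferase luminescence reporting remaining unconsumed ATP / Medium: HEPES buffer with MgCl2, KCl, DTT, spermine, BSA, pyrophosphatase / Replication: singlicate, one well per compound / Evaluation: percent inhibition relative to median high and low control wells / Schedule: 2 h aminoacylation at 25 °C after 15 min preincubation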
EBV gp42 block = EBV gp42 inhibition; inhibition, % (tested at 21.74 µM); Q1HVG2; Fluorescence polarization binding assay, mP read-out; 220,000 tested, 0.42% active; in the data active means inhibition above about 50%
Target sequence (Q1HVG2 whole entry, looked up): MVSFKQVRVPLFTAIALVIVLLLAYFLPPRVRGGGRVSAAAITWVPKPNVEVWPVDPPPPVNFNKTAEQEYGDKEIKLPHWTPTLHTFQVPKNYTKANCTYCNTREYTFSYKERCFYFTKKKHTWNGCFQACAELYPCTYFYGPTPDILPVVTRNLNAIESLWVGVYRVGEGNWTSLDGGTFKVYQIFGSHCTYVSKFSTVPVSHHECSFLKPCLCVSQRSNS
WT yeast gro inh = growth inhibition of WT yeast, mitochondrial fusion screen; mitochondrial fusion phenotypic screen, WT strain; inhibition, % at 10 µM; 190,000 tested, 2.1% active; AID 1362; in the data active means inhibition above about 58%; tested in S. cerevisiae
NR3A LBD binder = modulates the human NR3A ligand-binding domain | NR3A LBD differential scanning fluorimetry, Tm shift; 0% = protein alone, 100% = glycine-bound protein | Tm shift relative to glycine control, % at 25 µM | 340,000 tested, 2.5% active | AID 1259313;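 active means melting temperature shift of at least 10% of the positive control shift, at one fixed dose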
CHOP inh = inhibitors of CHOP induction in ER stress response; CHO-K1 CHOP-promoter luciferase, tunicamycin-induced, 15-18 h; inhibition, % at 10 µM; 220,000 tested, 3.8% active;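 active means compounds that reduced the stress-induced luciferase reporter signal by more than about 70% of percent inhibition, limit read from the data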
Of the large screens only hits and unclear results are named; the others gave an inactive call. Hits are enriched below; roughly 6.4% of the tested compounds scored in any of these assays.

CCOc1cccc(-c2cc(C(=O)N/N=C/c3ccc(OC)c(CN4CCOCC4)c3)c3ccccc3n2)c1	none
COC(=O)c1ccccc1NC(=O)c1sc(=S)n(C)c1N	CHOP inh 82.5
CC(=O)Nc1cc(C(=O)OCC(=O)c2ccccc2)ccc1C	none
CN(C)CCN(C(=O)c1ccc(C(=O)c2ccccc2)cc1)c1nc2cc3c(cc2s1)OCCO3	none (no result: EBV gp42 block, WT yeast gro inh, CHOP inh)
Nc1c(C(O)(C(F)(F)F)C(F)(F)F)cc(C(O)(C(F)(F)F)C(F)(F)F)c2ccccc12	CHOP inh 94.5
C/C(=N\N1CCN(c2ccccc2)CC1)c1ccccc1O	none (no result: EBV gp42 block, WT yeast gro inh, CHOP inh)
CCc1ccc2c(c1)C(c1ccc(N3CCOCC3)cc1)=NNC(c1ccncc1)=N2	WT yeast gro inh 68.2
Cc1ccccc1C(=O)NC(=S)Nc1sc2c(c1C#N)CCC(C)C2 (configuration not stated)	NR3A LBD binder 14
CC(=O)Nc1ccc2nc(NC(=O)COc3ccccc3Cl)sc2c1	NR3A LBD binder 19.9
O=C(NCCC(=O)N1CCNC1=O)OCc1ccccc1	NR3A LBD binder 14
COc1ccc(/C=N/Nc2nc(-c3ccc(Cl)cc3)cc(C(F)(F)F)n2)cc1OC	WT yeast gro inh 63
